Measured values published in ChEMBL document CHEMBL1146019, “Structure-based design of novel HIV-1 protease inhibitors to combat drug resistance” (J Med Chem, 2006).
One block for each molecule: values may come before it.

Key:
[1] = tested on: Human immunodeficiency virus 1; assay: Antiviral activity against HIV1 BA-L isolate in human PHA-PBMC cells; format: functional, organism-based; settings: Human immunodeficiency virus 1, PBMC
In short: (§1)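 PHA-activated PBMC (1 × 10⁶/mL) were exposed to 50 TCID₅₀ of each isolate and cultured with or without drug in 10-fold serial dilutions. On day 7, supernatant p24 Gag was measured by chemiluminescent enzyme immunoassay. IC₅₀ was the concentration suppressing p24 production by 50% relative to drug-free control cultures. Assays were run in triplicate.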

[2] = tested on: Human immunodeficiency virus 1; assay: Antiviral activity against multi drug-resistant HIV1 ES variant in human PHA-PBMC cells; format: functional, organism-based; settings: Human immunodeficiency virus 1, PBMC
In short: (§2)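 PHA-activated peripheral blood mononuclear cells (1 × 10⁶/mL) infected with 50 TCID₅₀ of each isolate and cultured with or without drug in 10-fold serial dilutions. On day 7, p24 Gag protein in the supernatant was measured by automated chemiluminescent enzyme immunoassay. IC₅₀ was the concentration suppressing p24 production by 50% relative to drug-free control cultures. Assays were run in triplicate.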

[3] = tested on: Human immunodeficiency virus 1; assay: Antiviral activity against multi drug-resistant HIV1 TM variant in human PHA-PBMC cells; format: functional, organism-based; settings: Human immunodeficiency virus 1, PBMC; in short: as §2
[4] = tested on: Human immunodeficiency virus 1; assay: Antiviral activity against HIV1 LAI isolate in human MT2 cells; format: functional, organism-based; settings: Human immunodeficiency virus 1, MT2
In short: (§3)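 MT-2 cells (2 × 10⁴/mL) were infected with 100 TCID₅₀ of virus and incubated with various drug concentrations at 37 °C for 7 days. MTT was then added for 2 h at 37 °C, formazan was dissolved in acidified 2-propanol with 4% Triton X-100, and optical density was read. Assays were run in duplicate or triplicate.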

[5] = tested on: Human immunodeficiency virus 1; assay: Antiviral activity against multi drug-resistant HIV1 EV variant in human PHA-PBMC cells; format: functional, organism-based; settings: Human immunodeficiency virus 1, PBMC; in short: as §2
[6] = tested on: Human immunodeficiency virus 1; assay: Antiviral activity against multi drug-resistant HIV1 C variant in human PHA-PBMC cells; format: functional, organism-based; settings: Human immunodeficiency virus 1, PBMC; in short: as §2
[7] = tested on: Human immunodeficiency virus 1; assay: Antiviral activity against multi drug-resistant HIV1 G variant in human PHA-PBMC cells; format: functional, organism-based; settings: Human immunodeficiency virus 1, PBMC; in short: as §2
[8] = tested on: Human immunodeficiency virus 2; assay: Antiviral activity against HIV2 EHO isolate in human MT2 cells; format: functional, organism-based; settings: Human immunodeficiency virus 2, MT2; in short: as §3
[9] = tested on: Human immunodeficiency virus 1; assay: Antiviral activity against multi drug-resistant HIV1 ET variant in human PHA-PBMC cells; format: functional, organism-based; settings: Human immunodeficiency virus 1, PBMC; in short: as §2
[10] = tested on: Human immunodeficiency virus 1; assay: Antiviral activity against HIV1 LAI isolate in human PHA-PBMC cells; format: functional, organism-based; settings: Human immunodeficiency virus 1, PBMC; in short: as §1
[11] = tested on: Human immunodeficiency virus 1; assay: Antiviral activity against multi drug-resistant HIV1 K variant in human PHA-PBMC cells; format: functional, organism-based; settings: Human immunodeficiency virus 1, PBMC; in short: as §2
MT2 = assay: Cytotoxicity against human MT2 cells; format: functional
[12] = tested on: Human immunodeficiency virus 1; assay: Antiviral activity against multi drug-resistant HIV1 B variant in human PHA-PBMC cells; format: functional, organism-based; settings: Human immunodeficiency virus 1, PBMC; in short: as §2
PBMC = assay: Cytotoxicity against human PHA-PBMC cells; format: functional
[13] = biological target: Human immunodeficiency virus type 1 protease (Human immunodeficiency virus 1, UniProt Q72874); assay: Inhibition of HIV1 protease

SMILES: CC(C)(C)NC(=O)[C@@H]1C[C@@H]2CCCC[C@@H]2CN1C[C@@H](O)[C@H](Cc1ccccc1)NC(=O)[C@H](CC(N)=O)NC(=O)c1ccc2ccccc2n1
- IC50 [1]: 18 nM
- IC50 [2]: > 1000 nM
- IC50 [3]: 250 nM
- IC50 [4]: 24 nM
- IC50 [5]: > 1000 nM
- IC50 [6]: 100 nM
- IC50 [7]: 59 nM
- IC50 [8]: 1.9 nM
- IC50 [9]: 17 nM
- IC50 [10]: 14 nM
- IC50 [11]: 20 nM

SMILES: CC(C)CN(CC(O)C(Cc1ccccc1)NC(=O)O[C@@H]1C[C@@H]2CCO[C@@H]2C1)S(=O)(=O)c1ccc(CO)cc1 (some centres not stated)
- CC50 (MT2): > 100000 nM
- IC50 [1]: 2 nM
- IC50 [2]: 31 nM
- IC50 [3]: 4 nM
- IC50 [4]: 1.8 nM
- IC50 [5]: 52 nM
- IC50 [6]: 5 nM
- IC50 [7]: 20 nM
- IC50 [8]: 21 nM
- IC50 [9]: 3 nM
- IC50 [10]: 1.8 nM
- IC50 [11]: 3 nM
- IC50 [12]: 15 nM
- CC50 (PBMC): > 100000 nM

SMILES: CC(C)c1nc(CN(C)C(=O)N[C@H](C(=O)N[C@@H](Cc2ccccc2)C[C@H](O)[C@H](Cc2ccccc2)NC(=O)OCc2cncs2)C(C)C)cs1 [RITONAVIR]
- IC50 [1]: 36 nM
- IC50 [2]: > 1000 nM
- IC50 [3]: > 1000 nM
- IC50 [4]: 34 nM
- IC50 [5]: > 1000 nM
- IC50 [6]: > 1000 nM
- IC50 [7]: > 1000 nM
- IC50 [8]: 290 nM
- IC50 [9]: 15 nM
- IC50 [10]: 43 nM
- IC50 [11]: 57 nM
- IC50 [12]: > 1000 nM

SMILES: Cc1c(O)cccc1C(=O)N[C@@H](CSc1ccccc1)[C@H](O)CN1C[C@H]2CCCC[C@H]2C[C@H]1C(=O)NC(C)(C)C
- IC50 [1]: 7 nM
- IC50 [2]: > 1000 nM
- IC50 [3]: > 1000 nM
- IC50 [4]: 10 nM
- IC50 [5]: > 1000 nM
- IC50 [6]: 310 nM
- IC50 [7]: 170 nM
- IC50 [8]: 20 nM
- IC50 [9]: 32 nM
- IC50 [10]: 14 nM
- IC50 [11]: > 1000 nM
- IC50 [12]: > 1000 nM

- IC50 [4]: > 1000 nM
- Ki [13]: 5.3 nM
SMILES: CC(C)CN(CC(O)C(Cc1ccccc1)NC(=O)O[C@H]1C[C@H]2CCC[C@H]2C1)S(=O)(=O)c1ccc(CO)cc1 (some centres not stated)

- IC50 [4]: 8 nM
- Ki [13]: 0.14 nM
SMILES: CC(C)CN(CC(O)C(Cc1ccccc1)NC(=O)O[C@@H]1C[C@@H]2CCO[C@@H]2C1)S(=O)(=O)c1ccc(N)cc1 (some centres not stated)

SMILES: CC(C)(C)NC(=O)[C@@H]1CN(Cc2cccnc2)CCN1C[C@@H](O)C[C@@H](Cc1ccccc1)C(=O)N[C@H]1c2ccccc2C[C@H]1O
- IC50 [1]: 24 nM
- IC50 [2]: > 1000 nM
- IC50 [3]: > 1000 nM
- IC50 [4]: 26 nM
- IC50 [5]: > 1000 nM
- IC50 [6]: 500 nM
- IC50 [7]: 500 nM
- IC50 [8]: 13 nM
- IC50 [9]: 30 nM
- IC50 [10]: 32 nM
- IC50 [11]: 260 nM
- IC50 [12]: > 1000 nM

SMILES: CC(C)CN(C[C@@H](O)[C@H](Cc1ccccc1)NC(=O)O[C@H]1CCOC1)S(=O)(=O)c1ccc(N)cc1
- IC50 [1]: 29 nM
- IC50 [2]: > 1000 nM
- IC50 [3]: 220 nM
- IC50 [4]: 24 nM
- IC50 [5]: > 1000 nM
- IC50 [6]: 300 nM
- IC50 [7]: 310 nM
- IC50 [8]: 440 nM
- IC50 [9]: 23 nM
- IC50 [10]: 34 nM
- IC50 [11]: 68 nM
- IC50 [12]: 290 nM

SMILES: CC(C)CN(C[C@@H](O)[C@H](Cc1ccccc1)NC(=O)O[C@H]1CO[C@H]2OCC[C@H]21)S(=O)(=O)c1ccc(N)cc1
- IC50 [3]: 3.5 nM
- IC50 [6]: 3.5 nM
- IC50 [7]: 3.7 nM
- IC50 [11]: 3 nM
- IC50 [12]: 10.2 nM
